{"data": "Assay results pooled from the literature", "target": "Dual specificity tyrosine-phosphorylation-regulated kinase 1A (DYRK1A, Homo sapiens, UniProt Q13627)", "effect on": "enzyme activity", "mode": "inhibitor", "note": "Lines come from different studies, so protocols differ."}
{"SMILES": "Cc1sc(C(=O)NC2COC2)cc1-n1cc(NC(=O)Nc2c(F)cccc2Cl)cn1", "setting": "10 µM", "remaining activity [%]": 95.5}
{"SMILES": "COc1cc(Nc2cnc(C#N)c(O[C@H](C)CN(C)C)n2)ncc1-c1cnn(C)c1", "test": "radiometric", "setting": "10 µM", "remaining activity [%]": 79}
{"SMILES": "O=C(O)c1ccc2c3c1cccc3c(=O)n1c3ccccc3nc21", "setting": "0.5 µM", "remaining activity [%]": 55.5}
{"SMILES": "CC(C)(C)C(=O)c1sc(NC2CCCCC2)nc1N", "setting": "10 µM", "remaining activity [%]": 88}
{"SMILES": "O=C(Nc1cnn(-c2csc(C(=O)NC3COC3)c2)c1)Nc1c(F)cccc1Cl", "setting": "5 µM", "remaining activity [%]": 75.1}
{"SMILES": "COc1cccc(Nc2nc3cc(C(=O)O)ccc3c3cnccc23)c1", "test": "radiometric", "setting": "1 µM", "remaining activity [%]": 2}
{"SMILES": "O=c1c2ccccc2[nH]c(=S)n1CCN1CCC(=C(c2ccc(F)cc2)c2ccc(F)cc2)CC1", "setting": "0.5 µM", "remaining activity [%]": 99.9}
{"SMILES": "O=C(O)c1ccc2c(c1)nc(Nc1ccc(Cl)cc1)c1ncncc12", "test": "radiometric", "setting": "1 µM", "remaining activity [%]": 3}
{"SMILES": "CC(C)(C)c1nc(-c2cccc(NS(=O)(=O)c3c(F)cccc3F)c2F)c(-c2ccnc(N)n2)s1", "test": "radiometric", "setting": "1 µM", "remaining activity [%]": 90}
{"SMILES": "O=C(O)c1ccc2c(c1)nc(Nc1ccc(F)c(Cl)c1)c1ccncc12", "test": "radiometric", "setting": "1 µM", "remaining activity [%]": 0}
{"SMILES": "Oc1cccc(-c2nc(N3CCOCC3)c3oc4ncccc4c3n2)c1", "setting": "10 µM", "remaining activity [%]": 59}
{"SMILES": "O=C(O)c1ccc2c(c1)nc(NCCc1ccccc1)c1ccncc12", "test": "radiometric", "setting": "1 µM", "remaining activity [%]": 10}
{"SMILES": "COc1cc2nccc(Oc3ccc(NC(=S)NC(=O)c4ccccc4C)cc3)c2cc1OC", "setting": "0.5 µM", "remaining activity [%]": 95.4}
{"SMILES": "O=C(O)c1ccc2c(c1)nc(Nc1ccccc1Cl)c1ncncc12", "test": "radiometric", "setting": "1 µM", "remaining activity [%]": 11}
{"SMILES": "COc1cc(Cl)c(C(=O)N[C@@H](CN[C@H]2CC[C@@H](N)CC2)Cc2ccc(C#N)cc2)cc1-c1ccc(CN[C@H](C)c2ccc(C)cc2)o1", "setting": "1 µM", "remaining activity [%]": 120}
